Data published in ChEMBL document CHEMBL2093137, “WHO-TDR NTD Screening”.
In brackets after ≈: the same amount, converted by molar mass.

How the values were obtained:
Leishmania infantum = assay: WHO-TDR: Leishmaniasis; type: functional, organism-based, Mus musculus; settings: Macrophage
Procedure, shortened: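 Values are IC50 figures for antiparasitic potency. They come from a whole-organism screen of a 10,000-compound diverse Life Chemicals library against Leishmania infantum MHOM/MA(BE)/67 amastigotes inside murine peritoneal macrophage host cells.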

Onchocerca ochengi = assay: WHO-TDR: Onchocerciasis; type: functional; set-up: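 at 12.5 µM on microfilariae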
Procedure, shortened: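 Following previously published standard procedures, with reference drugs as positive controls, a diverse Life Chemicals library was tested on whole Onchocerca ochengi or Onchocerca lienalis microfilariae. The library held 10,000 compounds filtered for drug-likeness and reactive groups. Activity is recorded both as percent inhibition and as IC50.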

[1] = test system: Trypanosoma brucei brucei; assay: WHO-TDR: Human African Trypanosomiasis (HAT); type: functional, organism-based; settings: Squib-427
Procedure, shortened: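 Values are IC50 figures for antiparasitic potency. They come from a whole-organism screen of 10,000 diverse Life Chemicals compounds against bloodstream-form Trypanosoma brucei (Squib 427 strain).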

Plasmodium falciparum K1 = assay: WHO-TDR: Malaria; type: functional, organism-based, Homo sapiens; settings: Erythrocyte
Procedure, shortened: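 Values are IC50 figures for antiplasmodial potency. They come from a whole-organism screen of 10,000 diverse Life Chemicals compounds against Plasmodium falciparum K1 growing inside human red blood cells, run by previously published standard procedures.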

Brugia malayi = assay: WHO-TDR: Lymphatic Filariasis; type: functional; set-up: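 tested at 10 µM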
Procedure, shortened: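 Following previously published standard procedures, compounds were tested on whole Brugia malayi microfilariae, with reference drugs as positive controls. They came from a diverse Life Chemicals collection of 10,000 compounds filtered for drug-likeness and reactive groups. Results appear as percent inhibition and as IC50.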

Schistosoma mansoni = assay: WHO-TDR: Schistosomiasis; type: functional; set-up: concentration or dose not given beside the values
Procedure, shortened: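 Activity appears as percent inhibition and as IC50. The underlying screen tested a diverse library of 10,000 compounds, supplied by Life Chemicals, on whole larval and/or adult worms of the Puerto Rican strain of Schistosoma mansoni.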

[2] = WHO-TDR: Cytotoxicity; type: toxicity, cell-based; settings: human, MRC5 cells
Trypanosoma cruzi = assay: WHO-TDR: Chagas disease; type: functional, organism-based, Homo sapiens; settings: MRC5
Procedure, shortened: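 Intracellular amastigotes of the Trypanosoma cruzi Tulahuen CL2 beta-galactosidase strain, grown in MRC-5SV2 human lung fibroblast host cells, were tested in a whole-organism screen. The compounds came from a 10,000-member diverse Life Chemicals library that had been filtered for drug-likeness and reactive groups. Previously published standard procedures were followed, with a reference drug as positive control, and potency is reported as IC50.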

| SMILES | IC50 (Leishmania infantum) | IC50 [1] | IC50 (Plasmodium falciparum K1) | % Inhibition (Onchocerca ochengi) | % Inhibition (Brugia malayi) | % Inhibition (Schistosoma mansoni) | IC50 [2] | IC50 (Trypanosoma cruzi) |
| --- | --- | --- | --- | --- | --- | --- | --- | --- |
| O=C(Nc1nc(-c2ccc3c(c2)OCCO3)cs1)C1CCN(S(=O)(=O)c2ccc(Cl)cc2)CC1 | > 15.6 µg/mL | 0.586 µg/mL (≈ 1.13 µM) | 8.56 µg/mL (≈ 16.5 µM) | 50% | 0% | 0% | 2.74 µg/mL (≈ 5.28 µM) | 0.697 µg/mL (≈ 1.34 µM) |
| O=C(Nc1nc(-c2ccccn2)cs1)C1CCN(S(=O)(=O)c2ccc(Cl)cc2)CC1 | > 13.9 µg/mL | 4.13 µg/mL (≈ 8.93 µM) | 12.7 µg/mL (≈ 27.5 µM) | 100% | 0% | 0% | > 13.9 µg/mL | 4.3 µg/mL (≈ 9.28 µM) |
| Cc1ccc(S(=O)(=O)N2CCC(C(=O)Nc3c(C(N)=O)oc4ccccc34)CC2)cc1 | > 13.2 µg/mL | > 13.2 µg/mL | > 13.2 µg/mL | 100% | 0% | 0% | > 13.2 µg/mL | > 13.2 µg/mL |
| O=C(c1ccc2c(c1)OCCO2)N(CCCn1ccnc1)c1nc2c(F)cccc2s1 | > 14.2 µg/mL | 4.56 µg/mL (≈ 10.4 µM) | 1.35 µg/mL (≈ 3.08 µM) | 100% | 0% | 0% | 6.23 µg/mL (≈ 14.2 µM) | 3.6 µg/mL (≈ 8.22 µM) |
| CCc1ccc2nc(N(CCCn3ccnc3)C(=O)C3COc4ccccc4O3)sc2c1 (configuration not stated) | 4.71 µg/mL (≈ 10.5 µM) | 4.71 µg/mL (≈ 10.5 µM) | 0.363 µg/mL (≈ 0.809 µM) | 100% | 0% | 0% | 4.4 µg/mL (≈ 9.81 µM) | 1.22 µg/mL (≈ 2.73 µM) |
| O=C(c1ccco1)N(CCCn1ccnc1)c1nc2c(F)cc(F)cc2s1 | > 12.7 µg/mL | 4.08 µg/mL (≈ 10.5 µM) | 0.533 µg/mL (≈ 1.37 µM) | 100% | 0% | 0% | 7.77 µg/mL (≈ 20 µM) | 3.97 µg/mL (≈ 10.2 µM) |

The next lines start with results.

| IC50 (Leishmania infantum) | IC50 [1] | IC50 (Plasmodium falciparum K1) | SMILES | % Inhibition (Onchocerca ochengi) | % Inhibition (Brugia malayi) | % Inhibition (Schistosoma mansoni) | IC50 [2] | IC50 (Trypanosoma cruzi) |
| --- | --- | --- | --- | --- | --- | --- | --- | --- |
| > 14.4 µg/mL | 4.62 µg/mL (≈ 10.4 µM) | 2.13 µg/mL (≈ 4.8 µM) | O=C(CSc1ccc(F)cc1)N(CCCn1ccnc1)c1nc2c(F)cccc2s1 | 100% | 0% | 0% | > 14.4 µg/mL | 5.11 µg/mL (≈ 11.5 µM) |
| > 13.6 µg/mL | > 13.6 µg/mL | 0.619 µg/mL (≈ 1.48 µM) | Cc1cccc2sc(N(CCCn3ccnc3)C(=O)c3ccc(Cl)s3)nc12 | 100% | 0% | 0% | 5.04 µg/mL (≈ 12.1 µM) | 1.22 µg/mL (≈ 2.93 µM) |
| > 13.5 µg/mL | 4.31 µg/mL (≈ 10.4 µM) | 0.573 µg/mL (≈ 1.39 µM) | CCOc1cccc2sc(N(CCCn3ccnc3)C(=O)c3cccs3)nc12 | 100% | 0% | 0% | 5.87 µg/mL (≈ 14.2 µM) | 4.08 µg/mL (≈ 9.88 µM) |
| > 13 µg/mL | 4.17 µg/mL (≈ 10.5 µM) | 0.745 µg/mL (≈ 1.87 µM) | O=C(c1cccc(F)c1)N(CCCn1ccnc1)c1nc2ccc(F)cc2s1 | 100% | 0% | 0% | > 13 µg/mL | 3.32 µg/mL (≈ 8.33 µM) |
| 4.46 µg/mL (≈ 10.5 µM) | 1 µg/mL (≈ 2.37 µM) | 0.163 µg/mL (≈ 0.386 µM) | CCc1ccc2nc(N(CCCn3ccnc3)C(=O)/C=C/c3cccs3)sc2c1 | 100% | 0% | 0% | 3.5 µg/mL (≈ 8.28 µM) | 0.399 µg/mL (≈ 0.944 µM) |
| > 13.2 µg/mL | 4.23 µg/mL (≈ 10.5 µM) | 0.793 µg/mL (≈ 1.96 µM) | O=C(c1cccs1)N(CCCn1ccnc1)c1nc2c(F)cc(F)cc2s1 | 100% | 0% | 0% | 8.75 µg/mL (≈ 21.6 µM) | 4.01 µg/mL (≈ 9.91 µM) |
| 9.34 µg/mL (≈ 22.2 µM) | 4.44 µg/mL (≈ 10.6 µM) | 2.34 µg/mL (≈ 5.56 µM) | Cc1ccc(C)c2sc(N(CCCn3ccnc3)C(=O)COc3ccccc3)nc12 | 100% | 0% | 0% | 5.31 µg/mL (≈ 12.6 µM) | 1.14 µg/mL (≈ 2.71 µM) |
| > 12.5 µg/mL | 3.86 µg/mL (≈ 10.2 µM) | 0.45 µg/mL (≈ 1.18 µM) | Cc1ccc(C)c2sc(N(CCCn3ccnc3)C(=O)c3ccco3)nc12 | 100% | 0% | 0% | 3.53 µg/mL (≈ 9.28 µM) | 1.49 µg/mL (≈ 3.92 µM) |
